Experiments:
[1] = test system: Rattus norvegicus; assay: AUC in Sprague-Dawley rat at 10 mg/kg, po; type: ADME, organism-based, Plasma; parameters: dose 10 mg/kg, route oral; details: in vivo
[2] = test system: Human immunodeficiency virus; assay: Antiviral activity against HIV with reverse transcriptase K103N mutant assessed as inhibition of viral replication; type: functional, organism-based; details: Human immunodeficiency virus 1
[3] = test system: Human immunodeficiency virus; assay: Antiviral activity against HIV with reverse transcriptase G190S mutant assessed as inhibition of viral replication relative to wild type; type: functional
[4] = test system: Human immunodeficiency virus; assay: Antiviral activity against HIV with reverse transcriptase G190A mutant assessed as inhibition of viral replication; type: functional, organism-based; details: Human immunodeficiency virus 1
[5] = Clearance in Beagle dog at 0.5 mg/kg, iv; type: ADME, organism-based, Canis lupus familiaris; parameters: dose 0.5 mg/kg, route intravenous; details: in vivo
[6] = test system: Canis familiaris; assay: AUC in Beagle dog at 1 mg/kg, po; type: ADME, organism-based, Canis lupus familiaris, Plasma; parameters: dose 1 mg/kg, route oral; details: in vivo
[7] = test system: Rhesus monkey; assay: AUC in rhesus monkey at 5 mg/kg, po; type: ADME, organism-based, Macaca mulatta, Plasma; parameters: dose 5 mg/kg, route oral; details: in vivo
[8] = test system: Human immunodeficiency virus; assay: Antiviral activity against HIV with reverse transcriptase K103N/G190A double mutant assessed as inhibition of viral replication; type: functional, organism-based; details: Human immunodeficiency virus 1
[9] = Half life in Beagle dog at 0.5 mg/kg, iv; type: ADME, organism-based, Canis lupus familiaris; parameters: dose 0.5 mg/kg, route intravenous; details: in vivo
[10] = Clearance in rhesus monkey at 1 mg/kg, iv; type: ADME, organism-based, Macaca mulatta; parameters: dose 1 mg/kg, route intravenous; details: in vivo
[11] = test system: Human immunodeficiency virus; assay: Antiviral activity against HIV with reverse transcriptase Y181C mutant assessed as inhibition of viral replication relative to wild type; type: functional
[12] = Inhibition of RNA-dependent DNA polymerase activity of wild type HIV reverse transcriptase assessed as BrdU incorporation by standard ECL assay; parameters: species or system Human immunodeficiency virus
In short: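 Purified recombinant wild-type RT polymerase activity was measured using a 500-nt heteropolymeric RNA template and a biotinylated DNA primer. BrdU incorporation was detected with a ruthenylated anti-BrdU antibody by electrochemiluminescence. Ki is the geometric mean of at least two determinations, each within 25% of the mean.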

[13] = test system: Human immunodeficiency virus; assay: Antiviral activity against HIV with reverse transcriptase K103N/Y181C/G190A mutant assessed as inhibition of viral replication; type: functional, organism-based; details: Human immunodeficiency virus 1
[14] = test system: Human immunodeficiency virus; assay: Antiviral activity against wild type HIV H9-3B infected in human MT2 cells assessed as inhibition of viral replication measuring p24 level after 3 days in presence of 10% fetal bovine serum; type: functional; details: Human immunodeficiency virus 1, MT2, Serum; read-out: CIC95
In short: (§1)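 Multiple-cycle spread assay in MT2 cells with wild-type H9IIIB virus. Cells were infected overnight at moi ≈ 0.01 without compound, washed, then cultured 3 days across varying compound concentrations in RPMI 1640 with 10% FBS or 50% NHS. p24 was measured in supernatants. CIC95 is the lowest concentration inhibiting replication ≥95%, as the geometric mean of ≥2 determinations.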

[15] = test system: Human immunodeficiency virus; assay: Antiviral activity against HIV with reverse transcriptase K103N/Y181C double mutant infected in human MT2 cells assessed as inhibition of viral replication measuring p24 level after 3 days in presence of 10% fetal bovine serum; type: functional; details: Human immunodeficiency virus 1, MT2, Serum, 72 h; read-out: CIC95
In short: (§2)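 Multiple-cycle replication (Spread) assay in MT2 cells with H9IIIB-background mutant virus. Cells were infected overnight at moi ≈ 0.01 without compound, washed, then cultured 3 days across a range of compound concentrations in medium with 10% FBS. p24 was measured in supernatants. CIC95 is the lowest concentration inhibiting replication by ≥95%, reported as the geometric mean of ≥2 determinations.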

[16] = Half life in Sprague-Dawley rat at 2 mg/kg, iv; type: ADME, organism-based; parameters: dose 2 mg/kg, route intravenous; details: in vivo
[17] = test system: Human immunodeficiency virus; assay: Antiviral activity against HIV with reverse transcriptase L100I mutant assessed as inhibition of viral replication; type: functional, organism-based; details: Human immunodeficiency virus 1
[18] = test system: Human immunodeficiency virus; assay: Antiviral activity against HIV with reverse transcriptase K103N/P225H double mutant assessed as inhibition of viral replication relative to wild type; type: functional
[19] = test system: Human immunodeficiency virus; assay: Antiviral activity against HIV with reverse transcriptase K101E/Y181C/G190A mutant assessed as inhibition of viral replication relative to wild type; type: functional
[20] = Half life in rhesus monkey at 1 mg/kg, iv; type: ADME, organism-based, Macaca mulatta; parameters: dose 1 mg/kg, route intravenous; details: in vivo
[21] = test system: Human immunodeficiency virus; assay: Antiviral activity against HIV with reverse transcriptase G190S mutant assessed as inhibition of viral replication; type: functional, organism-based; details: Human immunodeficiency virus 1
[22] = Volume of distribution in rhesus monkey at 1 mg/kg, iv; type: ADME, organism-based, Macaca mulatta; parameters: dose 1 mg/kg, route intravenous; details: in vivo
[23] = test system: Human immunodeficiency virus; assay: Antiviral activity against HIV with reverse transcriptase Y188L mutant assessed as inhibition of viral replication; type: functional, organism-based; details: Human immunodeficiency virus 1
[24] = Oral bioavailability in Beagle dog at 1 mg/kg; type: ADME, organism-based, Canis lupus familiaris; details: in vivo
[25] = test system: Human immunodeficiency virus; assay: Antiviral activity against HIV with reverse transcriptase K101E/G190A double mutant assessed as inhibition of viral replication; type: functional, organism-based; details: Human immunodeficiency virus 1
[26] = test system: Human immunodeficiency virus; assay: Antiviral activity against HIV with reverse transcriptase Y181C/G190A double mutant assessed as inhibition of viral replication; type: functional, organism-based; details: Human immunodeficiency virus 1
[27] = test system: Human immunodeficiency virus; assay: Antiviral activity against HIV with reverse transcriptase K103N/Y181C double mutant assessed as inhibition of viral replication relative to wild type; type: functional
[28] = test system: Human immunodeficiency virus; assay: Antiviral activity against HIV with reverse transcriptase CNDO mutant assessed as inhibition of viral replication; type: functional, organism-based; details: Human immunodeficiency virus 1
[29] = Volume of distribution in Sprague-Dawley rat at 2 mg/kg, iv; type: ADME, organism-based; parameters: dose 2 mg/kg, route intravenous; details: in vivo
[30] = test system: Human immunodeficiency virus; assay: Antiviral activity against HIV with reverse transcriptase MDRC4 mutant assessed as inhibition of viral replication relative to wild type; type: functional
[31] = test system: Human immunodeficiency virus; assay: Antiviral activity against HIV with reverse transcriptase Y181C/G190A double mutant assessed as inhibition of viral replication relative to wild type; type: functional
[32] = test system: Human immunodeficiency virus; assay: Antiviral activity against HIV with reverse transcriptase K103N mutant infected in human MT2 cells assessed as inhibition of viral replication measuring p24 level after 3 days in presence of 10% fetal bovine serum; type: functional; details: Human immunodeficiency virus 1, MT2, Serum, 72 h; read-out: CIC95; in short: as §2
[33] = test system: Human immunodeficiency virus; assay: Antiviral activity against HIV with reverse transcriptase L100I/K103N double mutant assessed as inhibition of viral replication; type: functional, organism-based; details: Human immunodeficiency virus 1
[34] = test system: Human immunodeficiency virus; assay: Antiviral activity against HIV with reverse transcriptase V106A/G190A/F227L mutant assessed as inhibition of viral replication relative to wild type; type: functional
[35] = test system: Human immunodeficiency virus; assay: Antiviral activity against wild type HIV H9-3B infected in human MT2 cells assessed as inhibition of viral replication measuring p24 level after 3 days in presence of 50% normal human serum; type: functional; details: Human immunodeficiency virus 1, H9-3B, 72 h, read-out: CIC95; in short: as §1
[36] = test system: Human immunodeficiency virus; assay: Antiviral activity against HIV with reverse transcriptase V106A/G190A/F227L mutant assessed as inhibition of viral replication; type: functional, organism-based; details: Human immunodeficiency virus 1
[37] = Clearance in Sprague-Dawley rat at 2 mg/kg, iv; type: ADME, organism-based; parameters: dose 2 mg/kg, route intravenous; details: in vivo
[38] = test system: Human immunodeficiency virus; assay: Antiviral activity against HIV with reverse transcriptase K101E/G190A double mutant assessed as inhibition of viral replication relative to wild type; type: functional
[39] = test system: Human immunodeficiency virus; assay: Antiviral activity against HIV with reverse transcriptase Y181C mutant assessed as inhibition of viral replication; type: functional, organism-based; details: Human immunodeficiency virus 1
[40] = test system: Human immunodeficiency virus; assay: Antiviral activity against HIV with reverse transcriptase Y181C mutant infected in human MT2 cells assessed as inhibition of viral replication measuring p24 level after 3 days in presence of 10% fetal bovine serum; type: functional; details: Human immunodeficiency virus 1, MT2, Serum, 72 h; read-out: CIC95; in short: as §2
[41] = Oral bioavailability in rhesus monkey at 5 mg/kg; details: in vivo
[42] = test system: Human immunodeficiency virus; assay: Antiviral activity against HIV with reverse transcriptase K103N/Y181C double mutant assessed as inhibition of viral replication; type: functional, organism-based; details: Human immunodeficiency virus 1
[43] = test system: Human immunodeficiency virus; assay: Antiviral activity against HIV with reverse transcriptase L100I/K103N double mutant assessed as inhibition of viral replication relative to wild type; type: functional
[44] = test system: Human immunodeficiency virus; assay: Antiviral activity against HIV with reverse transcriptase K103N/P225H double mutant assessed as inhibition of viral replication; type: functional, organism-based; details: Human immunodeficiency virus 1
[45] = test system: Human immunodeficiency virus; assay: Antiviral activity against HIV with reverse transcriptase CNDO mutant assessed as inhibition of viral replication relative to wild type; type: functional
[46] = test system: Human immunodeficiency virus; assay: Antiviral activity against HIV with reverse transcriptase G190A mutant assessed as inhibition of viral replication relative to wild type; type: functional
[47] = test system: Human immunodeficiency virus; assay: Antiviral activity against HIV with reverse transcriptase MDRC4 mutant assessed as inhibition of viral replication; type: functional, organism-based; details: Human immunodeficiency virus 1
[48] = Volume of distribution in Beagle dog at 0.5 mg/kg, iv; type: ADME, organism-based, Canis lupus familiaris; parameters: dose 0.5 mg/kg, route intravenous; details: in vivo
[49] = test system: Human immunodeficiency virus; assay: Antiviral activity against HIV with reverse transcriptase Y188L mutant assessed as inhibition of viral replication relative to wild type; type: functional
[50] = test system: Human immunodeficiency virus; assay: Antiviral activity against HIV with reverse transcriptase K103N/Y181C/G190A mutant assessed as inhibition of viral replication relative to wild type; type: functional
[51] = test system: Human immunodeficiency virus; assay: Antiviral activity against HIV with reverse transcriptase L100I mutant assessed as inhibition of viral replication relative to wild type; type: functional
[52] = test system: Human immunodeficiency virus; assay: Antiviral activity against HIV with reverse transcriptase K103N mutant assessed as inhibition of viral replication relative to wild type; type: functional
[53] = test system: Human immunodeficiency virus; assay: Antiviral activity against HIV with reverse transcriptase K103N/G190A double mutant assessed as inhibition of viral replication relative to wild type; type: functional
[54] = test system: Human immunodeficiency virus; assay: Antiviral activity against HIV with reverse transcriptase K101E/Y181C/G190A mutant assessed as inhibition of viral replication; type: functional, organism-based; details: Human immunodeficiency virus 1

N#Cc1cc(Cl)cc(Oc2cc(OCc3n[nH]c4nc(N)ccc34)ccc2Cl)c1
AUC [1]: 23 µM | IC50 [2]: 0.0026 µM | fold change (FC) [3]: 8.79 | IC50 [4]: 0.0029 µM | clearance [5]: 5.8 mL/min/kg | AUC [6]: 31 µM | AUC [7]: 0.3 µM | IC50 [8]: 0.0072 µM | half-life [9]: 3.9 h | clearance [10]: 16 mL/min/kg | fold change (FC) [11]: 3.43 | Ki [12]: 0.0002 µM | IC50 [13]: 0.111 µM | IC95 [14]: 0.005 µM | IC95 [15]: 0.101 µM | half-life [16]: 3.5 h | IC50 [17]: 0.0013 µM | fold change (FC) [18]: 1.57 | fold change (FC) [19]: 21.07 | half-life [20]: 2.1 h | IC50 [21]: 0.0123 µM | Vd [22]: 1.9 L/kg | IC50 [23]: 0.881 µM | bioavailability [24]: 47% | IC50 [25]: 0.0069 µM | IC50 [26]: 0.0116 µM | fold change (FC) [27]: 55.5 | IC50 [28]: 0.0014 µM | Vd [29]: 2 L/kg | fold change (FC) [30]: 6.43 | fold change (FC) [31]: 8.29 | IC95 [32]: 0.011 µM | IC50 [33]: 0.0348 µM | fold change (FC) [34]: >714 | IC95 [35]: 0.026 µM | IC50 [36]: > 1 µM | clearance [37]: 9 mL/min/kg | fold change (FC) [38]: 4.93 | IC50 [39]: 0.0048 µM | IC95 [40]: 0.027 µM | bioavailability [41]: 1% | IC50 [42]: 0.0777 µM | fold change (FC) [43]: 24.86 | IC50 [44]: 0.0022 µM | fold change (FC) [45]: 1 | fold change (FC) [46]: 2.07 | IC50 [47]: 0.009 µM | Vd [48]: 1.7 L/kg | fold change (FC) [49]: 629.07 | fold change (FC) [50]: 78.93 | fold change (FC) [51]: 0.93 | fold change (FC) [52]: 1.86 | fold change (FC) [53]: 5.14 | IC50 [54]: 0.0295 µM
